# Results taken from ChEMBL document CHEMBL1140315, “Design and synthesis of the first generation of novel potent, selective, and in vivo active (benzothiazol-2-yl)acetonitrile inhibitors of the c-Jun N-terminal kinase” (J Med Chem, 2005).
# How the values were obtained:
# [1] = molecular target: Mitogen-activated protein kinase 10 (Rattus norvegicus, UniProt P49187); assay: Inhibition of rat c-Jun N-terminal kinase 3
# [2] = test system: Jurkat; assay: Ability to inhibit IL-2 production induced with phorbol-12, myristate-13 acetate and ionomycin in Jurkat T cell at the concentration of 10 uM; format: functional; settings: Homo sapiens
# Procedure, shortened: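 Jurkat human T cell leukemia cells in RPMI 1640 with 10% heat-inactivated FCS, plated at 2 × 10⁵ cells/well. Compounds added in 0.1% DMSO and preincubated 30 min at 37 °C. Cells then stimulated with PMA + ionomycin (0.1 and 1 µM final) for 24 h at 37 °C. IL-2 in the supernatant measured by sandwich ELISA against a recombinant human IL-2 standard.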
# [3] = molecular target: Protein kinase C alpha type (Homo sapiens, UniProt P17252); assay: Inhibition of protein kinase C alpha
# [4] = Inhibition of PI3k-gamma
# [5] = molecular target: Proto-oncogene tyrosine-protein kinase Src (Homo sapiens, UniProt P12931); assay: Inhibition of c-SRC tyrosine kinase
# Proto-oncogene tyrosine-protein kinase Src, sequence (P12931 2-536 limits assumed): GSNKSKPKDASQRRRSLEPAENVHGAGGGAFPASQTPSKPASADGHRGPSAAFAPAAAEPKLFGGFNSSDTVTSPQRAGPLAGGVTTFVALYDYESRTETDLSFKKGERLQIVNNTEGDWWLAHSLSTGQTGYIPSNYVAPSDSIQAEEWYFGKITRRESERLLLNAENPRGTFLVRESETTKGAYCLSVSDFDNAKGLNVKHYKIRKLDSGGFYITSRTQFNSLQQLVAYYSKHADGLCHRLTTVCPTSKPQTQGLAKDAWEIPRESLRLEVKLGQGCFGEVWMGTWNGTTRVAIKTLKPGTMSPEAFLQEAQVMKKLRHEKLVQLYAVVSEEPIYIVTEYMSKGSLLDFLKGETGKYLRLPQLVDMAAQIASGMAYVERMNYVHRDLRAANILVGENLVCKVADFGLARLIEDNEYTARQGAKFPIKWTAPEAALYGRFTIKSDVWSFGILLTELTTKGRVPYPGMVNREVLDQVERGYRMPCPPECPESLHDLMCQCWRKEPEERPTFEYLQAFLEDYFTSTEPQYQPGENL
# [6] = Inhibition of p56 lck tyrosine kinase
# [7] = molecular target: Tyrosine-protein kinase Blk (Homo sapiens, UniProt P51451); assay: Inhibition of BLK; Range is 5-10
# [8] = molecular target: Serine/threonine-protein kinase Sgk1 (Homo sapiens, UniProt O00141); assay: Inhibition of SGK; Range is 5-10
# Serine/threonine-protein kinase Sgk1, sequence (O00141 whole entry): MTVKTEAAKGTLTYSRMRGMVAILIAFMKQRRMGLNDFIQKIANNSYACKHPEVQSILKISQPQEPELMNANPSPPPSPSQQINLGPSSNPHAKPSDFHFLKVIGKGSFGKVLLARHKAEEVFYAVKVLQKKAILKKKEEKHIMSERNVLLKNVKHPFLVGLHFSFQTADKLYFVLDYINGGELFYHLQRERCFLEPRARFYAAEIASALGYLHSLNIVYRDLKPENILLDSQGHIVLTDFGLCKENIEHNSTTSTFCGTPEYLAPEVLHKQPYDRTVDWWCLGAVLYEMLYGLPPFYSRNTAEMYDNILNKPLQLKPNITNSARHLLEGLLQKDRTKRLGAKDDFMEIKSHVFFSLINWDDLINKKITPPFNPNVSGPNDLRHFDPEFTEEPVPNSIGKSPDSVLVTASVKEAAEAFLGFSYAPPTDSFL
# [9] = molecular target: Dual specificity mitogen-activated protein kinase kinase 6 (Homo sapiens, UniProt P52564); assay: Inhibition of Mitogen activated protein kinase 6; Range is 5-10
# [10] = molecular target: Dual specificity mitogen-activated protein kinase kinase 7 (Homo sapiens, UniProt O14733); assay: Inhibition of mitogen activated protein kinase kinase 7 beta
# [11] = molecular target: MAP kinase-activated protein kinase 5 (Homo sapiens, UniProt Q8IW41); assay: Inhibition of protein kinase PRAK
# [12] = molecular target: RAC-alpha serine/threonine-protein kinase (Homo sapiens, UniProt P31749); assay: Inhibition of AKT kinase
# RAC-alpha serine/threonine-protein kinase, sequence (P31749 whole entry): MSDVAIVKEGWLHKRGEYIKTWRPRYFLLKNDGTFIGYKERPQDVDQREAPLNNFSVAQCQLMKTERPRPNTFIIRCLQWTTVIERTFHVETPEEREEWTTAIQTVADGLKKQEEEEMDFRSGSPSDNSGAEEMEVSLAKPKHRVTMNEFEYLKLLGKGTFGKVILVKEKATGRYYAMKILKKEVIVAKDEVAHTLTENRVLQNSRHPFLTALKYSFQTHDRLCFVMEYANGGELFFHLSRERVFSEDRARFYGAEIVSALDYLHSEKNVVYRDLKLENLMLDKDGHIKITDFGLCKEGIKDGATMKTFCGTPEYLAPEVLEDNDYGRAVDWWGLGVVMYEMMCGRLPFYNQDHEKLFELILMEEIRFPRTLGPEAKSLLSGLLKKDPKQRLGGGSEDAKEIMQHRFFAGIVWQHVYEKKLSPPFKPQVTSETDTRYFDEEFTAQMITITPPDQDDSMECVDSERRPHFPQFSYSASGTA
# [13] = molecular target: Serine/threonine-protein kinase Chk1 (Homo sapiens, UniProt O14757); assay: Inhibition of CHK1 kinase
# [14] = molecular target: Mitogen-activated protein kinase 3 (Homo sapiens, UniProt P27361); assay: Inhibition of ERK1 kinase
# Mitogen-activated protein kinase 3, sequence (P27361 whole entry): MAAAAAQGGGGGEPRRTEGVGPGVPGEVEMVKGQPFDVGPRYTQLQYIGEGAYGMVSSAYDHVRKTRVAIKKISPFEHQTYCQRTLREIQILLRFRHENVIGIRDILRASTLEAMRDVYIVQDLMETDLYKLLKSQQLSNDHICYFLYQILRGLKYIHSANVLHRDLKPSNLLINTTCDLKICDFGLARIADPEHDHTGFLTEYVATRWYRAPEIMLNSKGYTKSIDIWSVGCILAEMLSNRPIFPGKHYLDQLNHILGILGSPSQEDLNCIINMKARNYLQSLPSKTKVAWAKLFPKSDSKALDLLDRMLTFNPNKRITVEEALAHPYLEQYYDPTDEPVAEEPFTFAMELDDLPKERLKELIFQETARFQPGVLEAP
# [15] = molecular target: Inhibitor of nuclear factor kappa-B kinase subunit beta (Homo sapiens, UniProt O14920); assay: Inhibition of IKKB kinase
# [16] = molecular target: 3-phosphoinositide-dependent protein kinase 1 (Homo sapiens, UniProt O15530); assay: Inhibitory concentration against PDK 1
# 3-phosphoinositide-dependent protein kinase 1, sequence (O15530 whole entry): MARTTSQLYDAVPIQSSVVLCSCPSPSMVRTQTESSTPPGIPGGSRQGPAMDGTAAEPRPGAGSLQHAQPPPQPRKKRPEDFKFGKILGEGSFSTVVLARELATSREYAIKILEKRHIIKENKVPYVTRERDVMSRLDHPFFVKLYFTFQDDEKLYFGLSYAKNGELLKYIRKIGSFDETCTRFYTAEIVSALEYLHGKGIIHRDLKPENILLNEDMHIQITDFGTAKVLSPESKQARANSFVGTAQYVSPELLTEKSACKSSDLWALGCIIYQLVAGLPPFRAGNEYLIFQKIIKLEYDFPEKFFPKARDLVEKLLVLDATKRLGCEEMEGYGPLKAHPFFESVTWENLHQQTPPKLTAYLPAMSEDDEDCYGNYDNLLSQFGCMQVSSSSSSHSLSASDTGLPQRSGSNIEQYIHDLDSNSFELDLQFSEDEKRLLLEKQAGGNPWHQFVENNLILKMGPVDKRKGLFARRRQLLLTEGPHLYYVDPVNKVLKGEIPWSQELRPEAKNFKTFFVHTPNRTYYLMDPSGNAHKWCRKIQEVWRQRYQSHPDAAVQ
# [17] = molecular target: Dual specificity mitogen-activated protein kinase kinase 4 (Homo sapiens, UniProt P45985); assay: Inhibition of Mitogen activated protein kinase kinase 4
# [18] = molecular target: Dual specificity mitogen-activated protein kinase kinase 1 (Homo sapiens, UniProt Q02750); assay: Inhibition of mitogen activated protein kinase kinase 1 (MEK1)
# Dual specificity mitogen-activated protein kinase kinase 1, sequence (Q02750 whole entry): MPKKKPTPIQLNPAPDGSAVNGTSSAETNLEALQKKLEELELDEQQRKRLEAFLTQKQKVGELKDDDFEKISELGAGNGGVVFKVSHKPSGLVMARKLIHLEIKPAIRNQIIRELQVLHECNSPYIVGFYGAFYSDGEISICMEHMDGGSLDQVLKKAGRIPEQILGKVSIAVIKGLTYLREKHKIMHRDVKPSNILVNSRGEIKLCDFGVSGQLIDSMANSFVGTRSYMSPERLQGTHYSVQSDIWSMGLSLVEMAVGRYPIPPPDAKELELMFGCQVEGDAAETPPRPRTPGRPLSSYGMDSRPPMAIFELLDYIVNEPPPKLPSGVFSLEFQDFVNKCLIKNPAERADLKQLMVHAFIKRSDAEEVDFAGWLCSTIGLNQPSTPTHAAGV
# [19] = molecular target: Cyclin-dependent kinase 2/cyclin A (Homo sapiens, UniProt P24941); assay: Inhibition of CDK2/cyclin A; format: protein-complex assay
# [20] = molecular target: Mitogen-activated protein kinase 8 (Homo sapiens, UniProt P45983); assay: Inhibition of c-Jun N-Terminal kinase 1
# [21] = molecular target: Mitogen-activated protein kinase 9 (Homo sapiens, UniProt P45984); assay: Inhibitory concentration against c-Jun N-Terminal kinase 2
# Mitogen-activated protein kinase 9, sequence (P45984 whole entry): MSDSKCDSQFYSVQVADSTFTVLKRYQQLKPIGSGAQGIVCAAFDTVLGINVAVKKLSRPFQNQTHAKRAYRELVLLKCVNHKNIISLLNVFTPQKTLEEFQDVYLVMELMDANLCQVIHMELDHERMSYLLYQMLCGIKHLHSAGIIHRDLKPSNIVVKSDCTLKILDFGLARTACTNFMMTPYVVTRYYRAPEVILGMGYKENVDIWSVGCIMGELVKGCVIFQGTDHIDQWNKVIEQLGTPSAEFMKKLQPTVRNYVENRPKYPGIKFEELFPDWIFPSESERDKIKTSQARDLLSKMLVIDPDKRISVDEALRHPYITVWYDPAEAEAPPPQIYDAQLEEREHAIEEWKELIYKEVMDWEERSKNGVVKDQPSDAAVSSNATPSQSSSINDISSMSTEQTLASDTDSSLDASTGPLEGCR
# [22] = molecular target: RAF proto-oncogene serine/threonine-protein kinase (Homo sapiens, UniProt P04049); assay: Inhibition of RAF proto-oncogene serine/threonine protein kinase
# [23] = molecular target: Ribosomal protein S6 kinase alpha-5 (Homo sapiens, UniProt O75582); assay: Inhibition of MSK-1 kinase; Range is 5-10
# [24] = molecular target: Rho-associated protein kinase 2 (Homo sapiens, UniProt O75116); assay: Inhibition of protein kinase ROCK2; Range is 5-10
# [25] = test system: Mus musculus; assay: Dose administered orally to decrease TNF alpha plasma level in mice; format: functional; settings: po
# Procedure, shortened: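 Groups of six mice. LPS endotoxin (O111:B4, 0.3 mg/kg) given i.p. 15 min later. Plasma TNF-α measured by ELISA in heparinized blood collected by decapitation. Data given as mean ± SEM, analysed by one-way ANOVA with Dunnett's t-test.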
# [26] = Oral bioavailability in rat; format: ADME, organism-based; settings: in vivo, read-out: Bioavailabiility
# [27] = molecular target: MAP kinase-activated protein kinase 2 (Homo sapiens, UniProt P49137); assay: Inhibition of MAP kinase-activated protein kinase 2
# MAP kinase-activated protein kinase 2, sequence (P49137 whole entry): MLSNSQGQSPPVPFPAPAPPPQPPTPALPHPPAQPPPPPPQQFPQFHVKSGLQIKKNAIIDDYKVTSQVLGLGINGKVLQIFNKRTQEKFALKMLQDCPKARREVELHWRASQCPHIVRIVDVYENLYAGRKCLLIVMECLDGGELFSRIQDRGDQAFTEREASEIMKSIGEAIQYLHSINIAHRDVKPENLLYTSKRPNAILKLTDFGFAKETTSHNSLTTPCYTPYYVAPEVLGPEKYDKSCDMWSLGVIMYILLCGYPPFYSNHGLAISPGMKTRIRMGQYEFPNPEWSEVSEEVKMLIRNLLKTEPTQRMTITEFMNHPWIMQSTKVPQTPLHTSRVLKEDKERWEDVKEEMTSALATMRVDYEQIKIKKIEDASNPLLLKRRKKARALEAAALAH
# [28] = molecular target: Ribosomal protein S6 kinase (P70S6K) (Homo sapiens, UniProt P23443+Q9UBS0); assay: Inhibition of p70S6K; format: protein-complex assay
# [29] = molecular target: Mitogen-activated protein kinase 14 (Homo sapiens, UniProt Q16539); assay: Inhibition of MAP kinase p38 alpha
# Mitogen-activated protein kinase 10, sequence (P49187 whole entry): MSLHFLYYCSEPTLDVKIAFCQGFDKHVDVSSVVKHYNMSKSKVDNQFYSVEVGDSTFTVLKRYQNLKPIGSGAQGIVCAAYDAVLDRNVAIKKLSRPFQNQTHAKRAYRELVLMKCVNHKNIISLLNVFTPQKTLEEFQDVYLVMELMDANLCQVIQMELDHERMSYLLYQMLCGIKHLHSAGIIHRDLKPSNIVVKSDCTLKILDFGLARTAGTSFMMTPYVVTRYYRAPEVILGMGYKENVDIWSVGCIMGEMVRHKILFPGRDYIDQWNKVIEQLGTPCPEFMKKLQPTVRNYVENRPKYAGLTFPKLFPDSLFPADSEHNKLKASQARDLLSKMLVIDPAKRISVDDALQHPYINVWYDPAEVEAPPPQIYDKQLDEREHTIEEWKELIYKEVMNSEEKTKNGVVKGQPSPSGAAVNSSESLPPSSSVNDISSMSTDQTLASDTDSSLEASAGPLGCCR
smiles,measurement,setting,value
CNCCCN(C)c1nccc(/C(C#N)=C2\Nc3ccccc3S2)n1,IC50,[1],1320 nM
COc1ccc(CCNc2nccc(/C(C#N)=C3\Nc4ccccc4S3)n2)cc1,IC50,[1],3080 nM
N#C/C(=C1/Nc2ccccc2S1)c1ccnc(NCCn2cncn2)n1,IC50,[1],397 nM
N#C/C(=C1/Nc2ccccc2S1)c1ccnc(NCc2cccnc2)n1,IC50,[1],337 nM
same,inhibition at 10 µM,[2],95%
N#C/C(=C1/Nc2ccccc2S1)c1ccnc(N)n1,IC50,[1],7500 nM
N#C/C(=C1/Nc2ccccc2S1)c1ccnc(N2CCNCC2)n1,IC50,[1],6600 nM
N#C/C(=C1/Nc2ccccc2S1)c1ccnc(NCCc2c[nH]cn2)n1,IC50,[1],80 nM
same,inhibition at 10 µM,[2],80%
CN(C)c1nccc(/C(C#N)=C2\Nc3ccccc3S2)n1,IC50,[1],9400 nM
N#C/C(=C1/Nc2ccccc2S1)c1cccc(Cl)n1,IC50,[1],> 5000 nM
CCCNc1nccc(/C(C#N)=C2\Nc3ccccc3S2)n1,IC50,[1],> 5000 nM
N#C/C(=C1/Nc2ccccc2S1)c1ccnc(NCCN2CCOCC2)n1,IC50,[1],760 nM
CN(C)CCNc1nccc(/C(C#N)=C2\Nc3ccccc3S2)n1,IC50,[1],1300 nM
N#C/C(=C1/Nc2ccccc2S1)c1ccnc(NCCc2ccc([N+](=O)[O-])cc2)n1,IC50,[1],600 nM
N#C/C(=C1/Nc2ccccc2S1)c1ccnc(NCc2ccccc2)n1,IC50,[1],6500 nM
N#C/C(=C1/Nc2ccccc2S1)c1ccnc(NCCc2cccnc2)n1.O=C(O)C(F)(F)F.O=C(O)C(F)(F)F,IC50,[3],> 10 µM
same,IC50,[4],> 10 µM
same,IC50,[5],1100 nM
same,IC50,[6],> 10 µM
same,IC50,[7],10 µM
same,IC50,[8],10 µM
same,IC50,[9],10 µM
same,IC50,[10],> 10 µM
same,IC50,[11],> 10 µM
same,IC50,[12],> 10 µM
same,IC50,[13],> 10 µM
same,IC50,[14],> 10 µM
same,IC50,[15],> 10 µM
same,IC50,[16],> 10 µM
same,IC50,[17],> 10 µM
same,IC50,[18],> 10 µM
same,IC50,[19],1400 nM
same,IC50,[20],150 nM
same,IC50,[21],220 nM
same,IC50,[22],1200 nM
same,IC50,[23],10 µM
same,IC50,[24],10 µM
same,ED50,[25],3 mg/kg
same,inhibition at 10 µM,[2],90%
same,bioavailability,[26],38%
same,IC50,[27],> 10 µM
same,IC50,[28],> 10 µM
same,IC50,[29],4.8 µM
N#C/C(=C1/Nc2ccccc2S1)c1ccnc(NCCc2ccc(F)cc2)n1,IC50,[1],> 5000 nM
same,inhibition at 10 µM,[2],0%
N#C/C(=C1/Nc2ccccc2S1)c1ccnc(NCCc2ccc(Br)cc2)n1,IC50,[1],> 5000 nM
N#C/C(=C1/Nc2ccccc2S1)c1ccnc(NCCc2cccc(Cl)c2)n1,IC50,[1],> 5000 nM
N#C/C(=C1/Nc2ccccc2S1)c1ccnc(NCc2ccccn2)n1,IC50,[1],650 nM
N#C/C(=C1/Nc2ccccc2S1)c1ccnc(NCCc2ccccn2)n1,IC50,[1],250 nM
same,inhibition at 10 µM,[2],60%
N#C/C(=C1/Nc2ccccc2S1)c1ccnc(N2CCOCC2)n1,IC50,[1],2900 nM
CCCN(CCCNc1nccc(/C(C#N)=C2\Nc3ccccc3S2)n1)C(=O)CC,IC50,[1],1340 nM
Cc1ccc(CCNc2nccc(/C(C#N)=C3\Nc4ccccc4S3)n2)cc1,IC50,[1],> 5000 nM
N#C/C(=C1/Nc2ccccc2S1)c1ccnc(NCCO)n1,IC50,[1],510 nM
N#CC(=C1Nc2ccccc2N1)c1nc(Cl)ncc1Br,IC50,[1],> 5000 nM
COCCNc1nccc(/C(C#N)=C2\Nc3ccccc3S2)n1,IC50,[1],820 nM
Cn1cncc1CCNc1nccc(/C(C#N)=C2\Nc3ccccc3S2)n1,inhibition at 10 µM,[2],100%
N#C/C(=C1/Nc2ccccc2S1)c1cc(Br)nc(Cl)n1,IC50,[1],350 nM
N#C/C(=C1/Nc2ccccc2S1)c1ccnc(NCCc2ccc(O)cc2)n1,IC50,[1],3500 nM
N#C/C(=C1/Nc2ccccc2S1)c1ccnc(NCCc2ccccc2F)n1,IC50,[1],273 nM
same,inhibition at 10 µM,[2],90%
N#C/C(=C1/Nc2ccccc2S1)c1ccnc(NCCN2CCCCC2)n1,IC50,[1],3740 nM
N#C/C(=C1/Nc2ccccc2S1)c1ccnc(NCCCn2ccnc2)n1,IC50,[1],147 nM
same,inhibition at 10 µM,[2],31%
N#C/C(=C1/Nc2ccccc2S1)c1ccnc(NCCCN)n1,IC50,[1],707 nM
N#C/C(=C1/Nc2ccccc2S1)c1ccnc(NCCN)n1,IC50,[1],1490 nM
CN1/C(=C(/C#N)c2ccnc(Cl)n2)Sc2ccccc21,IC50,[1],> 5000 nM
N#C/C(=C1/Nc2ccccc2S1)c1ccncn1,IC50,[1],> 5000 nM
N#C/C(=C1/Nc2cc(C(F)(F)F)ccc2S1)c1ccnc(Cl)n1,IC50,[1],993 nM
CN1CCN(CCCNc2nccc(/C(C#N)=C3\Nc4ccccc4S3)n2)CC1,inhibition at 10 µM,[2],83%
CNc1nccc(/C(C#N)=C2\Nc3ccccc3S2)n1,IC50,[1],950 nM
N#C/C(=C1/Nc2ccccc2S1)c1ccnc(Cl)n1,IC50,[1],250 nM
same,inhibition at 10 µM,[2],90%
CN(C)CCCNc1nccc(/C(C#N)=C2\Nc3ccccc3S2)n1,IC50,[1],1640 nM
N#C/C(=C1/Nc2ccccc2S1)c1ccnc(NCCc2ccc(S(N)(=O)=O)cc2)n1,IC50,[1],41 nM
N#C/C(=C1/Nc2ccccc2S1)c1ccnc(NCCn2ccc3ccccc32)n1,IC50,[1],458 nM
N#C/C(=C1/Nc2ccccc2S1)c1ccnc(NCCc2ccccc2)n1,IC50,[1],> 5000 nM
CCO/C(O)=C(\c1ccnc(Cl)n1)c1nc2ccccc2s1,IC50,[1],> 5000 nM
N#C/C(=C1/Nc2ccccc2S1)c1ccnc(NCCCO)n1,IC50,[1],660 nM
CCCN(CCC)c1nccc(/C(C#N)=C2\Nc3ccccc3S2)n1,IC50,[1],> 5000 nM
N#C/C(=C1/Nc2ccccc2S1)c1ccnc(NCCCn2cccn2)n1,IC50,[1],583 nM
N#C/C(=C1/Nc2ccccc2S1)c1ccnc(NCc2ccncc2)n1,IC50,[1],340 nM
COC1CCN(c2nccc(/C(C#N)=C3\Nc4ccccc4S3)n2)CC1,IC50,[1],7200 nM
N#C/C(=C1/Nc2ccccc2S1)c1ccnc(NCCc2cccc(F)c2)n1,IC50,[1],1810 nM
Cn1cnc(CCNc2nccc(/C(C#N)=C3\Nc4ccccc4S3)n2)c1,IC50,[1],65 nM
N#C/C(=C1/Nc2ccccc2S1)c1ccnc(NCc2nn[nH]n2)n1,IC50,[1],> 5000 nM
N#C/C(=C1/Nc2ccccc2S1)c1ccnc(NN)n1,IC50,[1],500 nM
N#C/C(=C1/Nc2ccccc2S1)c1ccnc(NCCc2ccc(N)cc2)n1,IC50,[1],80 nM
same,inhibition at 10 µM,[2],80%
N#C/C(=C1/Nc2ccccc2S1)c1ccnc(NCCc2ccc(Cl)c(Cl)c2)n1,IC50,[1],> 5000 nM
CN1CCN(c2nccc(/C(C#N)=C3\Nc4ccccc4S3)n2)CC1,IC50,[1],6800 nM
Cc1cc(/C(C#N)=C2\Nc3ccccc3S2)nc(Cl)n1,IC50,[1],> 5000 nM
N#C/C(=C1/Nc2ccccc2S1)c1ccnc(NCCCN2CCOCC2)n1,IC50,[1],407 nM
